From ChEMBL document CHEMBL3526125, “P-glycoprotein increases portal bioavailability of loperamide in mouse by reducing first-pass intestinal metabolism” (Drug Metab Dispos, 2013)

Experiments:
[1] = AUC (0 to 120 mins) in P-gp competent CF-1 mouse plasma at 0.4 mg/kg through oral gavage in presence of 1 mM ABT CYP3A inhibitor; type: ADME, organism-based; parameters: time < 2 hr, dose 0.4 mg/kg, route oral
[2] = AUC (0 to 120 mins) in P-gp competent CF-1 mouse plasma at 0.4 mg/kg through oral gavage; type: ADME, organism-based; parameters: time < 2 hr, dose 0.4 mg/kg, route oral
Summary of the method: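 Mice were anaesthetised with IP ketamine 140 mg/kg and xylazine 15 mg/kg, kept at 37°C, and portal vein-cannulated. Pretreatment was saline or oral ABT at 50 mg/kg. Portal-circulation AUC0–120 min was calculated.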

[3] = Drug metabolism in P-gp competent CF-1 mouse intestine assessed as CYP3A-mediated metabolite formation measured per cm'2 of tissue by LC-MS/MS analysis in presence of 100 uM Cyp3a oxidative metabolism inhibitor troleandomycin; type: ADME, tissue-based
[4] = Drug metabolism in P-gp deficient CF-1 mouse intestine assessed as CYP3A-mediated metabolite formation measured per cm'2 of tissue by LC-MS/MS analysis in presence of 100 uM Cyp3a oxidative metabolism inhibitor troleandomycin; type: ADME, tissue-based
[5] = Portal bioavailability in P-gp competent CF-1 mouse at 0.23 mg/kg through oral gavage by LC-MS/MS analysis in presence of 1 mM ABT CYP3A inhibitor; type: ADME, organism-based; settings: in vivo
Summary of the method: (§1)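 Mice received oral ABT 50 mg/kg 3 h before study, plus another 50 mg/kg co-administered with loperamide 0.23 mg/kg in 300 µL 0.9% NaCl with 1% EtOH. Portal and jugular sampling over 240 min. F_G = (portal minus systemic-returned mass)/dose, using portal flow 1.45 mL/min and blood:plasma ratio 0.71. n=6.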

[6] = Portal bioavailability in P-gp deficient CF-1 mouse at 0.23 mg/kg through oral gavage by LC-MS/MS analysis in presence of 1 mM ABT CYP3A inhibitor; type: ADME, organism-based; settings: in vivo; summary of the method: as §1
[7] = AUC in P-gp competent CF-1 mouse plasma at 0.23 mg/kg through systemic exposure; type: ADME, organism-based; parameters: dose 0.23 mg/kg
Summary of the method: (§2)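 Overnight-fasted, ketamine/xylazine-anesthetized CF-1 or Mdr1a1-/- mice with jugular vein cannulae. Loperamide 0.23 or 0.47 mg/kg by oral gavage in 300 µL 0.9% NaCl with 1% EtOH. Jugular blood (20 µL) taken at 10, 30, 60, 120, 180 and 240 min. Plasma loperamide measured by LC-MS/MS. AUC0–240 min, n=6.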

[8] = AUC in P-gp competent CF-1 mouse plasma at 0.47 mg/kg through systemic exposure; type: ADME, organism-based; parameters: dose 0.47 mg/kg; summary of the method: as §2
[9] = AUC in P-gp deficient CF-1 mouse plasma at 0.23 mg/kg through systemic exposure; type: ADME, organism-based; parameters: dose 0.23 mg/kg; summary of the method: as §2
[10] = AUC in P-gp deficient CF-1 mouse plasma at 0.47 mg/kg through systemic exposure; type: ADME, organism-based; parameters: dose 0.47 mg/kg; summary of the method: as §2
[11] = AUC (0 to 240 mins) in P-gp deficient CF-1 mouse plasma at 0.23 mg/kg through oral gavage; type: ADME, organism-based; parameters: time < 4 hr, dose 0.23 mg/kg, route oral
Summary of the method: (§3)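 Male CF-1 (P-gp competent) or Mdr1a1-/- mice, overnight-fasted, on ketamine/xylazine anesthesia held at 37°C, portal vein-cannulated. Loperamide 0.23, 0.47 or 0.95 mg/kg by oral gavage in 300 µL 0.9% NaCl with 1% EtOH. Serial 20 µL portal blood samples over 240 min. Plasma loperamide quantified by LC-MS/MS. AUC0–240 min reported as mean ± SD, n=6.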

[12] = AUC (0 to 240 mins) in P-gp competent CF-1 mouse plasma at 0.94 mg/kg through oral gavage; type: ADME, organism-based; parameters: time < 4 hr, dose 0.94 mg/kg, route oral; summary of the method: as §3
[13] = AUC (0 to 240 mins) in P-gp competent CF-1 mouse plasma at 0.47 mg/kg through oral gavage; type: ADME, organism-based; parameters: time < 4 hr, dose 0.47 mg/kg, route oral; summary of the method: as §3
[14] = AUC (0 to 240 mins) in P-gp competent CF-1 mouse plasma at 0.23 mg/kg through oral gavage; type: ADME, organism-based; parameters: time < 4 hr, dose 0.23 mg/kg, route oral; summary of the method: as §3
[15] = AUC (0 to 240 mins) in P-gp deficient CF-1 mouse plasma at 0.47 mg/kg through oral gavage; type: ADME, organism-based; parameters: time < 4 hr, dose 0.47 mg/kg, route oral; summary of the method: as §3
[16] = Drug metabolism in P-gp competent CF-1 mouse intestine assessed as CYP3A-mediated metabolite formation […]; type: ADME, tissue-based; settings: excised jejunum tissue
[17] = Drug metabolism in P-gp deficient CF-1 mouse intestine assessed as CYP3A-mediated metabolite formation […]; type: ADME, tissue-based; settings: excised jejunum tissue
CYP3A [18] = experiment: Drug metabolism in P-gp competent CF-1 mouse intestine assessed as CYP3A-mediated […] by LC-MS/MS analysis; type: ADME, tissue-based
Summary of the method: (§4)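 Jejunum from fasted CF-1 or Mdr1a1-/- mice mounted in diffusion chambers in oxygenated KBR at 37°C; tissue used if TEER ≥250 Ω·cm². Apical loperamide 0.75–125 µM in KBR with 0.1% EtOH for 90 min. Monodemethyl- plus didemethyl-loperamide summed across tissue, AP and BL by LC-MS/MS. Fitted to Michaelis–Menten for Vmax and Km. n=3 mice × 4 tissues.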

CYP3A [19] = experiment: Drug metabolism in P-gp deficient CF-1 mouse intestine assessed as CYP3A-mediated […] by LC-MS/MS analysis; type: ADME, tissue-based; summary of the method: as §4
[20] = Portal bioavailability in P-gp deficient CF-1 mouse at 0.94 mg/kg through oral gavage; type: ADME, organism-based; settings: in vivo
Summary of the method: (§5)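 Portal vein-cannulated, anesthetized CF-1 or Mdr1a1-/- mice given oral loperamide 0.23, 0.47 or 0.94 mg/kg. Portal and systemic plasma converted to blood concentration using a blood:plasma ratio of 0.71. M_portal = Q_portal (1.45 mL/min) × AUC_portal(0–4 h). M_systemic is subtracted to give M_absorbed, and F_G = M_absorbed/dose. n=6.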

[21] = Portal bioavailability in P-gp competent CF-1 mouse at 0.47 mg/kg through oral gavage; type: ADME, organism-based; settings: in vivo; summary of the method: as §5
[22] = Portal bioavailability in P-gp deficient CF-1 mouse at 0.47 mg/kg through oral gavage; type: ADME, organism-based; settings: in vivo; summary of the method: as §5
[23] = Portal bioavailability in P-gp competent CF-1 mouse at 0.23 mg/kg through oral gavage; type: ADME, organism-based; settings: in vivo; summary of the method: as §5
[24] = Portal bioavailability in P-gp deficient CF-1 mouse at 0.23 mg/kg through oral gavage; type: ADME, organism-based; settings: in vivo; summary of the method: as §5
[25] = AUC (0 to 240 mins) in P-gp deficient CF-1 mouse plasma at 0.94 mg/kg through oral gavage; type: ADME, organism-based; parameters: time < 4 hr, dose 0.94 mg/kg, route oral; summary of the method: as §3

C[C@]12CC[C@H]3[C@@H](CCC4=CC(=O)CC[C@@]43C)[C@@H]1CC[C@@H]2O [TESTOSTERONE]
AUC(0-t) at 2 h [1]: 1 ng·h/mL | AUC(0-t) at 2 h [2]: 43.3 ng·h/mL | Vmax [3]: 0.5 pmol/min | Vmax [4]: 0.5 pmol/min

CN(C)C(=O)C(CCN1CCC(O)(c2ccc(Cl)cc2)CC1)(c1ccccc1)c1ccccc1 [LOPERAMIDE]
Fg [5]: 3.6% | Fg [6]: 28% | AUC [7]: 0.933 ng·h/mL | AUC [8]: 0.517 ng·h/mL | AUC [9]: 1.03 ng·h/mL | AUC [10]: 4.33 ng·h/mL | AUC(0-t) at 4 h [11]: 1.5 ng·h/mL | AUC(0-t) at 4 h [12]: 81.7 ng·h/mL | AUC(0-t) at 4 h [13]: 4.48 ng·h/mL | AUC(0-t) at 4 h [14]: 4.43 ng·h/mL | AUC(0-t) at 4 h [15]: 7 ng·h/mL | Vmax [16]: 31 pmol/min/cm² | Vmax [17]: 30 pmol/min/cm² | Km (CYP3A [18]): 22 µM | Km (CYP3A [19]): 4.5 µM | Fg [20]: 17% | Fg [21]: 1.7% | Fg [22]: 1.1% | Fg [23]: 2.6% | Fg [24]: 0.4% | AUC(0-t) at 4 h [25]: 95 ng·h/mL
